For experiment [1], the target named is Cyclin-dependent kinase 14 (Homo sapiens, UniProt O94921). The experiment can be described thus: Inhibition of FLAG-tagged CDK14 (unknown origin) expressed in human HEK293 cells assessed as blocking of CDK14 pulldown incubated for 4 hrs by biotinylated JNK-IN- based pull down assay. The gist of the method: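 Cells were treated with compound at various doses for 4 h and then lysed. Lysates were incubated with biotinylated JNK-IN-7 and captured on streptavidin-coated beads. CDK14 capture was detected by western blot.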

For experiment [2], the target named is Cyclin-dependent kinase 14/Cyclin-Y (Homo sapiens, UniProt O94921+Q8ND76). Briefly: Inhibition of recombinant GST-tagged human full length CDK14/cyclin Y (2 to end residues) preincubated for 30 mins by Lantha screen eu binding assay. The gist of the method:
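CDK14 binding was measured in a LanthaScreen binding assay. IC50 is the average of three replicates, reported ± standard error.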

Structures are written as SMILES.

Cyclin-dependent kinase 14/Cyclin-Y, sequence (O94921 whole entry): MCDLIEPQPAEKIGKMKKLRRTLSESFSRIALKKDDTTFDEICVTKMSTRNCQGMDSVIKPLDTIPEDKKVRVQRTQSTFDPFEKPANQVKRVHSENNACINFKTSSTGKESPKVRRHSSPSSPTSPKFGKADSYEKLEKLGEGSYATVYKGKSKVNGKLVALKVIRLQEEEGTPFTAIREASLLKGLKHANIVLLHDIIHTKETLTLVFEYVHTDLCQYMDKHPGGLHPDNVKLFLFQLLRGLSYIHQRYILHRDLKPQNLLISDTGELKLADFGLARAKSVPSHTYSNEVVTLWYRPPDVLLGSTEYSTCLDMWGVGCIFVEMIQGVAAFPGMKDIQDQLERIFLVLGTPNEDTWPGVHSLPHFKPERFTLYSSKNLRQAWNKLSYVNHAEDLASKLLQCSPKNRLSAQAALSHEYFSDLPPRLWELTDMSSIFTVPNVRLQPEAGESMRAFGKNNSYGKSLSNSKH
Cyclin-dependent kinase 14/Cyclin-Y, sequence (Q8ND76 2-341 limits assumed): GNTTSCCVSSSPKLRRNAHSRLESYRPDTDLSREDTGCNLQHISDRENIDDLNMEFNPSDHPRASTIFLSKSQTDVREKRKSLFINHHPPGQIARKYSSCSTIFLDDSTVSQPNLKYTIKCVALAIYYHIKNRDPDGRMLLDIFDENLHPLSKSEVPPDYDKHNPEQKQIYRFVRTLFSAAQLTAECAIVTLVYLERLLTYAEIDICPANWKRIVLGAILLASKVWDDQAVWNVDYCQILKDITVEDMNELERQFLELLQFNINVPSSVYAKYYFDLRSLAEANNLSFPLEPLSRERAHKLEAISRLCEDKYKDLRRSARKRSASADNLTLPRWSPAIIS
Cyclin-dependent kinase 14, sequence (O94921 whole entry): as the sequence (O94921 whole entry) above

Take `C=CC(=O)Nc1cccc(C(=O)N2CCC(NC(=O)c3n[nH]cc3NC(=O)c3c(Cl)cccc3Cl)CC2)c1`: in experiment [1], the IC50 was determined as 500 nM.

In the case of `CN(C)CC=CC(=O)Nc1cccc(C(=O)Nc2ccc(NC(=O)c3n[nH]cc3NC(=O)c3c(Cl)cccc3Cl)cc2)c1`, in experiment [2], the IC50 stood at 17 nM.

(Values after BindingDB's records for doi:10.1016/j.bmcl.2019.05.024 (Harvard Medical School, 2019).)
